{"source": "paper PMC2752828", "about": "(Organic & biomolecular chemistry, 2008)", "data": [{"target": "T1, Cdc25B catalytic domain (Homo sapiens, UniProt P30305)", "T1 sequence (P30305 374-551 limits assumed)": "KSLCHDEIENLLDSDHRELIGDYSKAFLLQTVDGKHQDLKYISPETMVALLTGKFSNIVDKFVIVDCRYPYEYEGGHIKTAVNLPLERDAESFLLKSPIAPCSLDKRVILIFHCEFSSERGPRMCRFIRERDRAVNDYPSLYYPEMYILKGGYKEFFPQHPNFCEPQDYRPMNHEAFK", "assay": "OMFP fluorescence phosphatase assay, 10-point curve", "format": "biochemical", "method_in_brief": "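Recombinant human Cdc25B catalytic domain incubated with test compound and O-methylfluorescein phosphate substrate for 60 min; fluorescence change read at 485 nm excitation/525 nm emission. Percent inhibition taken relative to maximum and minimum controls. IC50 fitted to four-parameter logistic model over 10 concentrations, 25 μM to 0.2 μM; two independent experiments in triplicate.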", "units": {"IC50": "nM"}, "values": [{"smiles": "O=C1C(Cl)=C(NCCN2CCOCC2)C(=O)c2c(Cl)ccnc21", "note": "[WDP1079, 4,7-Dichloro-6-(2-morpholin-4-yl-ethylamino)quinoline-5,8-dione]", "IC50": "1100 ± 100"}, {"smiles": "COc1ccnc2c1C(=O)C(NCCN1CCOCC1)=C(F)C2=O", "note": "[WDP1149, 7-Fluoro-4-methoxy-6-(2-morpholin-4-yl-ethylamino)quinoline-5,8-dione]", "IC50": "5300 ± 600"}, {"smiles": "O=C1C(Cl)=C(NCCN2CCOCC2)C(=O)c2nccnc21", "note": "[WDP1263, 6-Chloro-7-(2-morpholin-4-yl-ethylamino)quinoxaline-5,8-dione]", "IC50": "500 ± 100"}]}]}
